The text below walks through data of ChEMBL document CHEMBL1154167, “Discovery of azetidinyl ketolides for the treatment of susceptible and multidrug resistant community-acquired respiratory tract infections” (J Med Chem, 2009).

Molecules are shown by their SMILES. Values after ≈ are worked out from the molar mass of the structure shown.

Data set [1] deals with Streptococcus pneumoniae. Kind of data set: Antibacterial activity against multidrug-susceptible Streptococcus pneumoniae 1016 by NCCLS method. The data set is classed as functional.
For data set [2], the system named is Streptococcus pneumoniae. Briefly: Antibacterial activity against multidrug-resistant Streptococcus pneumoniae 1095 harboring ermB gene by NCCLS method. The data set is classed as functional.
Data set [3] has as its system Streptococcus pneumoniae. Briefly: Antibacterial activity against multidrug-resistant Streptococcus pneumoniae 1175 harboring mefA gene by NCCLS method. The class given is functional.
The subject of the next data set is Streptococcus pyogenes. Kind of data set: Antibacterial activity against multidrug-resistant Streptococcus pyogenes 1079 harboring ermB gene by NCCLS method. The class given is functional.
The subject of data set [4] is Haemophilus influenzae. Briefly: Antibacterial activity against multidrug-susceptible Haemophilus influenzae 1325 by NCCLS method. The class given is functional.
Data set [5] in a line: Metabolic stability in human liver microsomes assessed as hepatic extraction ratio at 1 uM. The class given is ADME, Microsome. Conditions: read-out: ERH. An outline of the steps:
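Human liver microsomes used to screen for metabolic clearance; the readout was the microsomal extraction ratio (ER).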

Data set [6] is described as follows: Metabolic stability in human liver cytosol assessed as compound turnover at 1 uM in presence of aldehyde oxidase inhibitor raloxifene. The class given is ADME. An outline of the steps:
(§1)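 Human liver cytosol incubations, used as a readout of aldehyde oxidase metabolism, run with and without the AO inhibitor raloxifene.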

Data set [7] can be described thus: Metabolic stability in human liver cytosol assessed as compound turnover at 1 uM after 60 mins. The class given is ADME, tissue-based. Conditions: 1 h. In short, it runs like this:
as §1

The target of data set [8] is Voltage-gated inwardly rectifying potassium channel KCNH2 (Homo sapiens, UniProt Q12809). Briefly: Inhibition of human ERG by patch-clamp assay.
Voltage-gated inwardly rectifying potassium channel KCNH2, sequence (Q12809 whole entry): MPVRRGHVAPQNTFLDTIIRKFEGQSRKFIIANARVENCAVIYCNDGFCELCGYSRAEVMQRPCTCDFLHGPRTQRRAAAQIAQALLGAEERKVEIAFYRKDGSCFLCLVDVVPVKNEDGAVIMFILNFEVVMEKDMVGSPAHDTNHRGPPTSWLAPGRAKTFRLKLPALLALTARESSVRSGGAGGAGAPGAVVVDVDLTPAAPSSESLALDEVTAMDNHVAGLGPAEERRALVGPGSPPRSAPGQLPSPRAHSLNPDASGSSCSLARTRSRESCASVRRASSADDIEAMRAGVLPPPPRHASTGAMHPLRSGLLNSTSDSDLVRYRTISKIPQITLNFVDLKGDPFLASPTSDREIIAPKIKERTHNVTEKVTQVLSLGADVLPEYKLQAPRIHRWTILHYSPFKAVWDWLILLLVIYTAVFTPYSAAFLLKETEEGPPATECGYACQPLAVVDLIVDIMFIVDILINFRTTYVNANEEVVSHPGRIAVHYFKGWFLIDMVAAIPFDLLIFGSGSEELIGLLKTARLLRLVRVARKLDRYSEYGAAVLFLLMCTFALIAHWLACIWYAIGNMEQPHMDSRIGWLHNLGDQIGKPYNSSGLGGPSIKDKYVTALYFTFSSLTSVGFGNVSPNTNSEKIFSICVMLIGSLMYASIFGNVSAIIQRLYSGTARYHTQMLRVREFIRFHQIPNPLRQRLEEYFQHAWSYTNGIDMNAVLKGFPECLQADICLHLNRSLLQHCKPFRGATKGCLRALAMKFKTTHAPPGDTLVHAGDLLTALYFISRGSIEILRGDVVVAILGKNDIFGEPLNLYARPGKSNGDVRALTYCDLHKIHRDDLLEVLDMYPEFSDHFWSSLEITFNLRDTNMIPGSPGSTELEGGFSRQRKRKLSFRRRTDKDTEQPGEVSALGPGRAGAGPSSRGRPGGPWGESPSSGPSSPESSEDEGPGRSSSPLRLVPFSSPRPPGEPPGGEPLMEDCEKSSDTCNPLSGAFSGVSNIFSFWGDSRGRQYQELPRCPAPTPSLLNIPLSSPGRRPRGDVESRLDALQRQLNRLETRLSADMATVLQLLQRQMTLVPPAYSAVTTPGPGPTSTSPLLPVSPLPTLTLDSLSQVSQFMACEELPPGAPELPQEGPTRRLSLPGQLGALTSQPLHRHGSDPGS
Data set [9] has as its system Streptococcus pneumoniae. Kind of data set: Antibacterial activity against multidrug-resistant Streptococcus pneumoniae 1095 harboring ermB infected in po dosed mouse respiratory tract model assessed as survival administered 18 hrs postinfection BID for 2 days measured on day 10 postinfection. The class given is functional. Conditions: Streptococcus pneumoniae, 1095, po; read-out: PD50. In short, it runs like this: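 Murine respiratory tract infection model using S. pneumoniae 1095 (erm). Compounds were given orally. The outcome was the 50% protective dose (PD50), reported as (mg/kg)/dose.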

Data set [10] relates to Haemophilus influenzae. Kind of data set: Antibacterial activity against multidrug-susceptible Haemophilus influenzae 1325 infected in po dosed Mongolian gerbil otitis media model assessed as reduction of bacterial infection administered 18 hrs postinfection TID for 2 days measured on day 4 postinfection. The class given is functional. Conditions: Haemophilus influenzae, 1325, po. An outline of the steps:
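Gerbil otitis media model infected with H. influenzae 1325; compounds given orally. Efficacy expressed as ED50 in (mg/kg)/dose.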

With `CC[C@H]1OC(=O)[C@H](C)C(=O)[C@H](C)[C@@H](O[C@@H]2O[C@H](C)C[C@H](N(C)C)[C@H]2O)[C@](C)(O)C[C@@H](C)C(=O)[C@H](C)[C@H]2N(C3CN(Cc4c(OC)cnc5ncccc45)C3)C(=O)O[C@]12C`, the MIC in the data set with Streptococcus pneumoniae [1] was at most 0.06 µg/mL; with Streptococcus pneumoniae [2], at most 0.06 µg/mL; in the data set with Streptococcus pneumoniae [3], at most 0.06 µg/mL; against Streptococcus pyogenes it was at most 0.06 µg/mL; against Haemophilus influenzae [4] it was 8 µg/mL (≈ 9.69 µM). Moreover, in [5], the hepatic extraction ratio at 1 µM is 0.8. Moreover, the half-life at 1 µM in data set [6] is under 2 h.

On to `CC[C@H]1OC(=O)[C@H](C)C(=O)[C@H](C)[C@@H](O[C@@H]2O[C@H](C)C[C@H](N(C)C)[C@H]2O)[C@](C)(O)C[C@@H](C)C(=O)[C@H](C)[C@H]2N(C3CN(Cc4ccnc5cccnc45)C3)C(=O)O[C@]12C`, for which the MIC against Streptococcus pneumoniae [1] is at most 0.06 µg/mL; in the data set on Streptococcus pneumoniae [2], at most 0.06 µg/mL; in the data set on Streptococcus pneumoniae [3] it was at most 0.06 µg/mL; in the data set with Streptococcus pyogenes, 1 µg/mL (≈ 1.26 µM); with Haemophilus influenzae [4] it was 8 µg/mL (≈ 10.1 µM). Also, the hepatic extraction ratio at 1 µM in data set [5] was determined as 0.7. Moreover, in [7], the Stability result was “Stable”. Moreover, the half-life at 1 µM in data set [6] is under 2 h. Moreover, in [8], the IC50 was found to be 196 µM.

`CC[C@H]1OC(=O)[C@H](C)C(=O)[C@H](C)[C@@H](O[C@@H]2O[C@H](C)C[C@H](N(C)C)[C@H]2O)[C@](C)(O)C[C@@H](C)C(=O)[C@H](C)[C@H]2N(C3CN(Cc4cccc5nc[nH]c45)C3)C(=O)O[C@]12C`: the MIC was at most 0.06 µg/mL in the data set with Streptococcus pneumoniae [1]; 0.125 µg/mL (≈ 0.159 µM) against Streptococcus pneumoniae [2]; 0.5 µg/mL (≈ 0.638 µM) in the data set with Streptococcus pneumoniae [3]; 8 µg/mL (≈ 10.2 µM) with Streptococcus pyogenes; 8 µg/mL (≈ 10.2 µM) with Haemophilus influenzae [4]. For the same molecule, the half-life at 1 µM in [6] was under 2 h.

As to `CC[C@H]1OC(=O)[C@H](C)[C@@H](O[C@H]2C[C@@](C)(OC)[C@@H](O)[C@H](C)O2)[C@H](C)[C@@H](O[C@@H]2O[C@H](C)C[C@H](N(C)C)[C@H]2O)[C@](C)(OC)C[C@@H](C)C(=O)[C@H](C)[C@@H](O)[C@]1(C)O` [CLARITHROMYCIN], the MIC in the data set with Streptococcus pneumoniae [1] is at most 0.06 µg/mL; against Streptococcus pneumoniae [2], over 64 µg/mL; against Streptococcus pneumoniae [3], 16 µg/mL (≈ 21.4 µM); against Streptococcus pyogenes, over 64 µg/mL; in the data set with Haemophilus influenzae [4], 16 µg/mL (≈ 21.4 µM). Also, the half-life at 1 µM in data set [6] was under 2 h. Also, the ED50 in the data set on Streptococcus pneumoniae [9] and in the data set with Haemophilus influenzae [10] was over 100 mg/kg each time.

On to `CC[C@H]1OC(=O)[C@H](C)C(=O)[C@H](C)[C@@H](O[C@@H]2O[C@H](C)C[C@H](N(C)C)[C@H]2O)[C@](C)(O)C[C@@H](C)C(=O)[C@H](C)[C@H]2N(C3CN(Cc4c(O)cnc5cccnc45)C3)C(=O)O[C@]12C`, for which the MIC was at most 0.06 µg/mL against Streptococcus pneumoniae [1]; at most 0.06 µg/mL against Streptococcus pneumoniae [2]; at most 0.06 µg/mL against Streptococcus pneumoniae [3]; 0.5 µg/mL (≈ 0.616 µM) with Streptococcus pyogenes; 4 µg/mL (≈ 4.93 µM) against Haemophilus influenzae [4]. Also, the hepatic extraction ratio at 1 µM in data set [5] was under 0.3. For the same molecule, the Stability result in [7] is reported as “Stable”. Besides, the half-life at 1 µM in data set [6] is under 2 h. In data set [8], this molecule showed an IC50 of 67 µM. The ED50 in the data set on Streptococcus pneumoniae [9] worked out at 26.8 mg/kg; with Haemophilus influenzae [10] it was 53.6 mg/kg.

With `CC[C@H]1OC(=O)[C@H](C)C(=O)[C@H](C)[C@@H](O[C@@H]2O[C@H](C)C[C@H](N(C)C)[C@H]2O)[C@](C)(O)C[C@@H](C)C(=O)[C@H](C)[C@H]2N(C3CN(Cc4c(O)cnc5ncccc45)C3)C(=O)O[C@]12C`, the MIC with Streptococcus pneumoniae [1] was at most 0.06 µg/mL; against Streptococcus pneumoniae [2], at most 0.06 µg/mL; against Streptococcus pneumoniae [3], at most 0.06 µg/mL; against Streptococcus pyogenes it was 0.25 µg/mL (≈ 0.308 µM); against Haemophilus influenzae [4], 4 µg/mL (≈ 4.93 µM). For the same molecule, the hepatic extraction ratio at 1 µM in data set [5] is under 0.3. Further, the Stability entry in data set [7] was “Unstable”. In addition, the half-life at 1 µM in data set [6] was under 2 h. 140 µM corresponded to half-maximal inhibition in [8] (IC50).

Take `CC[C@H]1OC(=O)[C@H](C)C(=O)[C@H](C)[C@@H](O[C@@H]2O[C@H](C)C[C@H](N(C)C)[C@H]2O)[C@](C)(O)C[C@@H](C)C(=O)[C@H](C)[C@H]2N(C3CN([C@H](C)c4ccnc5ncccc45)C3)C(=O)O[C@]12C`: the MIC with Streptococcus pneumoniae [1] was at most 0.06 µg/mL; in the data set on Streptococcus pneumoniae [2] it was at most 0.06 µg/mL; in the data set with Streptococcus pneumoniae [3] it was 0.25 µg/mL (≈ 0.309 µM); in the data set on Streptococcus pyogenes, 1 µg/mL (≈ 1.23 µM); in the data set with Haemophilus influenzae [4], 4 µg/mL (≈ 4.94 µM). Besides, the hepatic extraction ratio at 1 µM in [5] stood at 0.3. Further, in data set [7], the Stability entry is listed as “Unstable”. The half-life at 1 µM in data set [6] is under 2 h. In addition, in data set [8], half-maximal inhibition (IC50) required 43 µM. Besides, the ED50 came to 54.5 mg/kg with Streptococcus pneumoniae [9] and 35.6 mg/kg in the data set with Haemophilus influenzae [10].

`CC[C@H]1OC(=O)[C@H](C)C(=O)[C@H](C)[C@@H](O[C@@H]2O[C@H](C)C[C@H](N(C)C)[C@H]2O)[C@](C)(OC)C[C@@H](C)C(=O)[C@H](C)[C@H]2N(CCCCn3cnc(-c4cccnc4)c3)C(=O)O[C@]12C` [TELITHROMYCIN]: the MIC in the data set with Streptococcus pneumoniae [1] was at most 0.06 µg/mL; against Streptococcus pneumoniae [2], at most 0.06 µg/mL; in the data set with Streptococcus pneumoniae [3], at most 0.06 µg/mL; with Streptococcus pyogenes, 32 µg/mL (≈ 39.4 µM); against Haemophilus influenzae [4], 4 µg/mL (≈ 4.93 µM). Also, the hepatic extraction ratio at 1 µM in data set [5] is 0.7. In addition, the Stability result in data set [7] was “Stable”. In addition, the half-life at 1 µM in data set [6] was under 2 h. In data set [8], this molecule came in with a half-inhibitory concentration (IC50) of 40 µM. In addition, the values for the ED50 in the data set on Streptococcus pneumoniae [9] and in the data set with Haemophilus influenzae [10] were 31.2 mg/kg and 37.5 mg/kg, respectively.

Consider `CC[C@H]1OC(=O)[C@H](C)C(=O)[C@H](C)[C@@H](O[C@@H]2O[C@H](C)C[C@H](N(C)C)[C@H]2O)[C@](C)(O)C[C@@H](C)C(=O)[C@H](C)[C@H]2N(C3CN([C@@H](C)c4ccnc5ncccc45)C3)C(=O)O[C@]12C`, for which the MIC against Streptococcus pneumoniae [1] was at most 0.06 µg/mL; in the data set with Streptococcus pneumoniae [2], at most 0.06 µg/mL; in the data set with Streptococcus pneumoniae [3], 0.25 µg/mL (≈ 0.309 µM); in the data set on Streptococcus pyogenes, 16 µg/mL (≈ 19.8 µM); with Haemophilus influenzae [4] it was 16 µg/mL (≈ 19.8 µM). Further, the half-life at 1 µM in data set [6] is under 2 h.

As to `CC[C@H]1OC(=O)[C@H](C)C(=O)[C@H](C)[C@@H](O[C@@H]2O[C@H](C)C[C@H](N(C)C)[C@H]2O)[C@](C)(O)C[C@@H](C)C(=O)[C@H](C)[C@H]2N(C3CN(Cc4ccnc5ncccc45)C3)C(=O)O[C@]12C`, the MIC is at most 0.06 µg/mL with Streptococcus pneumoniae [1]; at most 0.06 µg/mL against Streptococcus pneumoniae [2]; 0.12 µg/mL (≈ 0.151 µM) against Streptococcus pneumoniae [3]; 1 µg/mL (≈ 1.26 µM) in the data set with Streptococcus pyogenes; 4 µg/mL (≈ 5.03 µM) against Haemophilus influenzae [4]. Also, the hepatic extraction ratio at 1 µM in [5] stood at 0.6. For the same molecule, the Stability result in data set [7] is “Unstable”. Moreover, in data set [6], the half-life at 1 µM was under 2 h. In addition, in [8], the half-maximal inhibitory concentration (IC50) was 80 µM.
